# Measurements from ChEMBL document CHEMBL1157665, “Novel 4-thiazolidinone derivatives as potential antifungal and antibacterial drugs” (2010).
# Assays:
# Trichoderma viride [1] = assay: Antifungal activity against Trichoderma viride IAM 5061 after 72 hrs by serial dilution method; format: functional; conditions: IAM 5061, 72 h
# Summary of the method: (§1)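 Fungi were kept on malt agar at 4 °C and sub-cultured monthly. Spores were washed off the agar with sterile 0.85% saline containing 0.1% Tween 80 (v/v). Modified microdilution in 96-well plates. MIC is the lowest concentration with no visible growth under the binocular microscope. Inoculum checked on malt agar for contamination and validity.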
# Aspergillus fumigatus [2] = assay: Antifungal activity against Aspergillus fumigatus plant isolate after 72 hrs by serial sub-cultivation method
# Proteus mirabilis [3] = assay: Antibacterial activity against Proteus mirabilis after 72 hrs by serial sub-cultivation method; format: functional
# Summary of the method: (§2)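 MBC was found by serial sub-cultivation of 2 µl from the MIC wells into plates holding 100 µl broth per well, then incubation for 72 h. MBC is the lowest concentration with no visible growth, i.e. 99.5% killing of the original inoculum. Bacterial inoculum was 1.0 × 10^4 cfu per well in LB broth. Duplicate, repeated three times.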
# Escherichia coli [4] = assay: Antibacterial activity against Escherichia coli ATCC 35210 after 24 hrs; format: functional; conditions: ATCC 35210, 24 h
# Summary of the method: (§3)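 Broth microdilution MIC in 96-well plates. Compounds in LB broth with bacterial inoculum of 1.0 × 10^4 cfu per well, from suspensions adjusted with sterile saline to 1.0 × 10⁵ CFU/ml. Incubated 24 h at […] as printed. MIC taken as the lowest concentration with no visible growth under the binocular microscope. OD at 655 nm also read against blank. Streptomycin and ampicillin as positive controls. Duplicate, repeated three times.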
# Listeria monocytogenes [5] = assay: Antibacterial activity against Listeria monocytogenes NCTC 7973 after 24 hrs; format: functional; conditions: NCTC 7973, 24 h; summary of the method: as §3
# Bacillus cereus [6] = assay: Antibacterial activity against Bacillus cereus clinical isolate after 24 hrs; format: functional; summary of the method: as §3
# Aspergillus fumigatus [7] = assay: Antifungal activity against Aspergillus fumigatus plant isolate after 72 hrs by serial dilution method
# Penicillium ochrochloron [8] = assay: Antifungal activity against Penicillium ochrochloron ATCC 9112 after 72 hrs by serial sub-cultivation method; format: functional; conditions: ATCC 9112, 72 h
# Summary of the method: (§4)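 MFC was found by serial sub-cultivation of 2 µl into plates holding 100 µl broth per well, then incubation 72 h at 28 °C. MFC is the lowest concentration with no visible growth, taken as 99.5% killing of the original inoculum. Spore inocula came from malt agar cultures washed with 0.85% saline and 0.1% Tween 80.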
# Listeria monocytogenes [9] = assay: Antibacterial activity against Listeria monocytogenes NCTC 7973 after 72 hrs by serial sub-cultivation method; format: functional; conditions: NCTC 7973, 72 h; summary of the method: as §2
# Penicillium ochrochloron [10] = assay: Antifungal activity against Penicillium ochrochloron ATCC 9112 after 72 hrs by serial dilution method; format: functional; conditions: ATCC 9112, 72 h; summary of the method: as §1
# Talaromyces funiculosus [11] = assay: Antifungal activity against Penicillium funiculosum ATCC 36839 after 72 hrs by serial sub-cultivation method; format: functional; conditions: ATCC 36839, 72 h; summary of the method: as §4
# Escherichia coli [12] = assay: Antibacterial activity against Escherichia coli ATCC 35210 after 72 hrs by serial sub-cultivation method; format: functional; conditions: ATCC 35210, 72 h; summary of the method: as §2
# Fulvia fulva [13] = assay: Antifungal activity against Fulvia fulva TK 5318 after 72 hrs by serial dilution method; format: functional; conditions: TK 5318, 72 h; summary of the method: as §1
# Proteus mirabilis [14] = assay: Antibacterial activity against Proteus mirabilis after 24 hrs; format: functional; summary of the method: as §3
# Aspergillus versicolor [15] = assay: Antifungal activity against Aspergillus versicolor ATCC 11730 after 72 hrs by serial sub-cultivation method; format: functional; conditions: ATCC 11730, 72 h; summary of the method: as §4
# Pseudomonas aeruginosa [16] = assay: Antibacterial activity against Pseudomonas aeruginosa ATCC 27853 after 24 hrs; format: functional; conditions: ATCC 27853, 24 h; summary of the method: as §3
# Salmonella typhimurium [17] = assay: Antibacterial activity against Salmonella Typhimurium ATCC 13311 after 72 hrs by serial sub-cultivation method; format: functional, Salmonella enterica subsp. enterica serovar Typhimurium; conditions: Salmonella enterica, ATCC 13311, 72 h; summary of the method: as §2
# Aspergillus niger [18] = assay: Antifungal activity against Aspergillus niger ATCC 6275 after 72 hrs by serial sub-cultivation method; format: functional; conditions: ATCC 6275, 72 h; summary of the method: as §4
# Fulvia fulva [19] = assay: Antifungal activity against Fulvia fulva TK 5318 after 72 hrs by serial sub-cultivation method; format: functional; conditions: TK 5318, 72 h; summary of the method: as §4
# Micrococcus flavus [20] = assay: Antibacterial activity against Micrococcus flavus ATCC 10240 after 72 hrs by serial sub-cultivation method; format: functional; conditions: ATCC 10240, 72 h; summary of the method: as §2
# Micrococcus flavus [21] = assay: Antibacterial activity against Micrococcus flavus ATCC 10240 after 24 hrs; format: functional; conditions: ATCC 10240, 24 h; summary of the method: as §3
# Aspergillus flavus [22] = assay: Antifungal activity against Aspergillus flavus ATCC 9643 after 72 hrs by serial sub-cultivation method; format: functional; conditions: ATCC 9643, 72 h; summary of the method: as §4
# Bacillus cereus [23] = assay: Antibacterial activity against Bacillus cereus clinical isolate after 72 hrs by serial sub-cultivation method; format: functional; summary of the method: as §2
# Salmonella typhimurium [24] = assay: Antibacterial activity against Salmonella Typhimurium ATCC 13311 after 24 hrs; format: functional, Salmonella enterica subsp. enterica serovar Typhimurium; conditions: Salmonella enterica, ATCC 13311, 24 h; summary of the method: as §3
# Staphylococcus aureus [25] = assay: Antibacterial activity against Staphylococcus aureus ATCC 6538 after 72 hrs by serial sub-cultivation method; format: functional; conditions: ATCC 6538, 72 h; summary of the method: as §2
# Trichoderma viride [26] = assay: Antifungal activity against Trichoderma viride IAM 5061 after 72 hrs by serial sub-cultivation method; format: functional; conditions: IAM 5061, 72 h; summary of the method: as §4
# Talaromyces funiculosus [27] = assay: Antifungal activity against Penicillium funiculosum ATCC 36839 after 72 hrs by serial dilution method; format: functional; conditions: ATCC 36839, 72 h; summary of the method: as §1
# Aspergillus niger [28] = assay: Antifungal activity against Aspergillus niger ATCC 6275 after 72 hrs by serial dilution method; format: functional; conditions: ATCC 6275, 72 h; summary of the method: as §1
# Staphylococcus aureus [29] = assay: Antibacterial activity against Staphylococcus aureus ATCC 6538 after 24 hrs; format: functional; conditions: ATCC 6538, 24 h; summary of the method: as §3
# Aspergillus versicolor [30] = assay: Antifungal activity against Aspergillus versicolor ATCC 11730 after 72 hrs by serial dilution method; format: functional; conditions: ATCC 11730, 72 h; summary of the method: as §1
# Pseudomonas aeruginosa [31] = assay: Antibacterial activity against Pseudomonas aeruginosa ATCC 27853 after 72 hrs by serial sub-cultivation method; format: functional; conditions: ATCC 27853, 72 h; summary of the method: as §2
# Aspergillus flavus [32] = assay: Antifungal activity against Aspergillus flavus ATCC 9643 after 72 hrs by serial dilution method; format: functional; conditions: ATCC 9643, 72 h; summary of the method: as §1
Compound,MIC (Trichoderma viride [1]) [µM],MFC (Aspergillus fumigatus [2]) [µM],MBC (Proteus mirabilis [3]) [µM],MIC (Escherichia coli [4]) [µM],MIC (Listeria monocytogenes [5]) [µM],MIC (Bacillus cereus [6]) [µM],MIC (Aspergillus fumigatus [7]) [µM],MFC (Penicillium ochrochloron [8]) [µM],MBC (Listeria monocytogenes [9]) [µM],MIC (Penicillium ochrochloron [10]) [µM],MFC (Talaromyces funiculosus [11]) [µM],MBC (Escherichia coli [12]) [µM],MIC (Fulvia fulva [13]) [µM],MIC (Proteus mirabilis [14]) [µM],MFC (Aspergillus versicolor [15]) [µM],MIC (Pseudomonas aeruginosa [16]) [µM],MBC (Salmonella typhimurium [17]) [µM],MFC (Aspergillus niger [18]) [µM],MFC (Fulvia fulva [19]) [µM],MBC (Micrococcus flavus [20]) [µM],also measured
COc1cc(/C=C2\S/C(=N\c3nc(C45CC6CC(CC(C6)C4)C5)cs3)NC2=O)cc(OC)c1O,10.5,20.9,62.7,20.9,20.9,20.9,15.7,10.5,41.8,5.2,20.9,41.8,5.2,41.8,20.9,15.7,15.7,20.9,20.9,20.9,MIC (Micrococcus flavus [21]): 10.5 µM; MFC (Aspergillus flavus [22]): 20.9 µM; MBC (Bacillus cereus [23]): 20.9 µM; MIC (Salmonella typhimurium [24]): 10.5 µM; MBC (Staphylococcus aureus [25]): 15.7 µM; MFC (Trichoderma viride [26]): 20.9 µM; MIC (Talaromyces funiculosus [27]): 10.5 µM; MIC (Aspergillus niger [28]): 10.5 µM; MIC (Staphylococcus aureus [29]): 10.5 µM; MIC (Aspergillus versicolor [30]): 15.7 µM; MBC (Pseudomonas aeruginosa [31]): 41.8 µM; MIC (Aspergillus flavus [32]): 10.5 µM
CC1(C)S[C@@H]2[C@H](NC(=O)[C@H](N)c3ccccc3)C(=O)N2[C@H]1C(=O)O [AMPICILLIN],,,492,372,372,248,,,744,,,492,,372,,744,492,,,372,MIC (Micrococcus flavus [21]): 248 µM; MBC (Bacillus cereus [23]): 372 µM; MIC (Salmonella typhimurium [24]): 248 µM; MBC (Staphylococcus aureus [25]): 372 µM; MIC (Staphylococcus aureus [29]): 248 µM; MBC (Pseudomonas aeruginosa [31]): 1240 µM
c1ccc(-c2ccc(C(c3ccccc3)n3ccnc3)cc2)cc1 (stereo unspecified) [BIFONAZOLE],640,640,,,,,480,640,,480,800,,320,,640,,,640,640,,MFC (Aspergillus flavus [22]): 640 µM; MFC (Trichoderma viride [26]): 800 µM; MIC (Talaromyces funiculosus [27]): 640 µM; MIC (Aspergillus niger [28]): 480 µM; MIC (Aspergillus versicolor [30]): 320 µM; MIC (Aspergillus flavus [32]): 480 µM
CC(=O)N1CCN(c2ccc(OCC3COC(Cn4ccnc4)(c4ccc(Cl)cc4Cl)O3)cc2)CC1 (stereo unspecified) [KETOCONAZOLE],4750,950,,,,,380,3800,,3800,950,,380,,950,,,950,950,,MFC (Aspergillus flavus [22]): 3800 µM; MFC (Trichoderma viride [26]): 5700 µM; MIC (Talaromyces funiculosus [27]): 380 µM; MIC (Aspergillus niger [28]): 380 µM; MIC (Aspergillus versicolor [30]): 380 µM; MIC (Aspergillus flavus [32]): 2850 µM
CN[C@@H]1[C@H](O[C@H]2[C@H](O[C@H]3[C@H](O)[C@@H](O)[C@H](N=C(N)N)[C@@H](O)[C@@H]3N=C(N)N)O[C@@H](C)[C@]2(O)C=O)O[C@@H](CO)[C@H](O)[C@H]1O [STREPTOMYCIN],,,344,172,258,43,,,516,,,344,,172,,172,344,,,172,MIC (Micrococcus flavus [21]): 86 µM; MBC (Bacillus cereus [23]): 86 µM; MIC (Salmonella typhimurium [24]): 172 µM; MBC (Staphylococcus aureus [25]): 344 µM; MIC (Staphylococcus aureus [29]): 172 µM; MBC (Pseudomonas aeruginosa [31]): 344 µM
